{
  "source": "ChEMBL document CHEMBL1759916",
  "about": "“Bicyclo[2.2.2]octyltriazole inhibitors of 11β-hydoxysteroid dehydrogenase type 1. Pharmacological agents for the treatment of metabolic syndrome” (Bioorg Med Chem Lett, 2011)",
  "key": {"Mus musculus [1]": {"tested_on": "Mus musculus", "test": "Inhibition of 11beta-HSD1 in ICR mouse assessed as inhibition of conversion of [3H]-cortisone to [3H]-cortisol at 10 mg/kg, po administered 4 hrs before [3H]-cortisone challenge", "assay_type": "functional", "procedure,_shortened": "(§1)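 Mouse pharmacodynamic model. Compound given 10 mg/kg PO, then 3H-cortisone by tail vein injection 1, 4 or 16 h after dosing. […] Plasma compound levels were measured after the PD studies.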"}, "[2]": {"molecular_target": "11-beta-hydroxysteroid dehydrogenase 1 (Mus musculus, UniProt P50172)", "sequence (P50172 whole entry)": "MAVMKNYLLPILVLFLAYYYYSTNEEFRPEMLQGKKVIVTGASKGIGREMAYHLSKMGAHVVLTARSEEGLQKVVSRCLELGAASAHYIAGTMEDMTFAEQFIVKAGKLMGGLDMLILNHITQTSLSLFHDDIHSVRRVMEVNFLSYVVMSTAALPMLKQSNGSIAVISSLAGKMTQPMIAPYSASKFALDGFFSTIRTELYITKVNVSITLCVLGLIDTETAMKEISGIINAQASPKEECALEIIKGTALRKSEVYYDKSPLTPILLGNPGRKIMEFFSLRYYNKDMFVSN", "test": "Inhibition of mouse 11beta-HSD1 expressed in CHO-K1 cells assessed as conversion of [3H]-cortisone to [3H]-cortisol by scintillation proximity assay", "assay_type": "cell-based"}, "[3]": {"molecular_target": "11-beta-hydroxysteroid dehydrogenase 1 (Homo sapiens, UniProt P28845)", "sequence (P28845 whole entry)": "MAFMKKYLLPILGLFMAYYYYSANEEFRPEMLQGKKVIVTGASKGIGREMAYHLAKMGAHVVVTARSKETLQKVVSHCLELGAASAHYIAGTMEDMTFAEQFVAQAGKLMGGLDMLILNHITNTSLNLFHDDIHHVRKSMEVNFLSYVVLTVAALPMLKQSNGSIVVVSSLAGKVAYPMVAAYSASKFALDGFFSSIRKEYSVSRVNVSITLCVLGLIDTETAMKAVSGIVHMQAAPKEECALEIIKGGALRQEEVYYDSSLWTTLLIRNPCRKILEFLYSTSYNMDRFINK", "test": "Inhibition of human 11beta-HSD1 expressed in CHO-K1 cells assessed as conversion of [3H]-cortisone to [3H]-cortisol by scintillation proximity assay", "assay_type": "cell-based", "procedure,_shortened": "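Scintillation proximity assay (SPA). IC50 values are the average of two determinations.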"}, "Mus musculus [4]": {"tested_on": "Mus musculus", "test": "Inhibition of 11beta-HSD1 in ICR mouse assessed as inhibition of conversion of [3H]-cortisone to [3H]-cortisol at 10 mg/kg, po administered 16 hrs before [3H]-cortisone challenge", "assay_type": "functional", "procedure,_shortened": "as §1"}, "[5]": {"molecular_target": "T1, Nuclear receptor subfamily 1 group I member 2 (Homo sapiens, UniProt O75469)", "T1 sequence (O75469 whole entry)": "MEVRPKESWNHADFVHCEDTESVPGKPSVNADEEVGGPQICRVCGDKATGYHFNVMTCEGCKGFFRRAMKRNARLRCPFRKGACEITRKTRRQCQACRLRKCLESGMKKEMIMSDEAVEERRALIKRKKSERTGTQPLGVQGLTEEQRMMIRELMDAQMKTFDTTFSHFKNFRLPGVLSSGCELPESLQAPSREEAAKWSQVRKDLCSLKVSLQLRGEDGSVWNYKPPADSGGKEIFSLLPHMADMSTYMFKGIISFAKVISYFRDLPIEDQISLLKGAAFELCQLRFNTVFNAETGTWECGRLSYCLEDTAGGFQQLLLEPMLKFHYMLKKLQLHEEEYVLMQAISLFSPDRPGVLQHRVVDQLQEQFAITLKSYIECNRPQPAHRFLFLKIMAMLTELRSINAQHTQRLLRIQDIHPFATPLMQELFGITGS", "test": "Activation of PXR", "procedure,_shortened": "(§2)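 Cyp induction potential assessed in human liver microsomes; read out as human PXR activation, with test compound at 10 μM.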"}, "[6]": {"test": "Bioavailability in Sprague-Dawley rat 1 mg/kg, iv and 4 mg/kg, po", "assay_type": "ADME, organism-based", "conditions": "in vivo"}, "[7]": {"test": "Clearance in rhesus monkey at 0.5 mg/kg, iv and 2 mg/kg, po", "assay_type": "ADME, organism-based, Macaca mulatta", "conditions": "in vivo"}, "[8]": {"test": "Distribution coefficient, log D of the compound by HPLC analysis", "assay_type": "physicochemical", "conditions": "octanol/water"}, "[9]": {"test": "Tmax in Sprague-Dawley rat at 1 mg/kg, iv and 4 mg/kg, po", "assay_type": "ADME, organism-based", "conditions": "in vivo"}, "[10]": {"test": "Tmax in Beagle dog at 0.5 mg/kg, iv and 2 mg/kg, po", "assay_type": "ADME, organism-based, Canis lupus familiaris", "conditions": "in vivo"}, "[11]": {"test": "Half life in rhesus monkey at 0.5 mg/kg, iv and 2 mg/kg, po", "assay_type": "ADME, organism-based, Macaca mulatta", "conditions": "in vivo"}, "[12]": {"test": "Half life in Sprague-Dawley rat at 1 mg/kg, iv and 4 mg/kg, po", "assay_type": "ADME, organism-based", "conditions": "in vivo"}, "[13]": {"test": "Half life in Beagle dog at 0.5 mg/kg, iv and 2 mg/kg, po", "assay_type": "ADME, organism-based, Canis lupus familiaris", "conditions": "in vivo"}, "[14]": {"test": "Bioavailability in C57 mouse at 2 mg/kg, iv and 10 mg/kg, po", "assay_type": "ADME, organism-based", "conditions": "in vivo", "procedure,_shortened": "(§3)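 Mouse PK from 2 mg/kg IV and 10 mg/kg oral dosing. The PO AUC is reported normalized to dose.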"}, "[15]": {"test": "Volume of distribution in rhesus monkey at 0.5 mg/kg, iv and 2 mg/kg, po", "assay_type": "ADME, organism-based, Macaca mulatta", "conditions": "in vivo"}, "Mus musculus [16]": {"organism": "Mus musculus", "test": "Antiatherosclerotic activity in Apo-E knockout mouse model", "assay_type": "functional, organism-based"}, "[17]": {"test": "Half life in C57 mouse at 2 mg/kg, iv and 10 mg/kg, po", "assay_type": "ADME, organism-based", "conditions": "in vivo"}, "[18]": {"test": "Volume of distribution in Beagle dog at 0.5 mg/kg, iv and 2 mg/kg, po", "assay_type": "ADME, organism-based, Canis lupus familiaris", "conditions": "in vivo"}, "[19]": {"test": "Bioavailability in Beagle dog at 0.5 mg/kg, iv and 2 mg/kg, po", "assay_type": "ADME, organism-based, Canis lupus familiaris", "conditions": "in vivo"}, "[20]": {"test": "Volume of distribution in Sprague-Dawley rat at 1 mg/kg, iv and 4 mg/kg, po", "assay_type": "ADME, organism-based", "conditions": "in vivo"}, "Mus musculus [21]": {"organism": "Mus musculus", "test": "Antidiabetic activity in B6-Ay mouse by oral glucose tolerance test", "assay_type": "functional, organism-based"}, "[22]": {"test": "Clearance in C57 mouse at 2 mg/kg, iv", "assay_type": "ADME, organism-based", "set-up": "dose 2 mg/kg, route intravenous", "conditions": "in vivo", "procedure,_shortened": "as §3"}, "[23]": {"test": "Volume of distribution in C57 mouse at 2 mg/kg, iv and 10 mg/kg, po", "assay_type": "ADME, organism-based", "conditions": "in vivo"}, "[24]": {"molecular_target": "T1, Nuclear receptor subfamily 1 group I member 2", "test": "Activation of human PXR at 10 uM", "procedure,_shortened": "as §2"}, "[25]": {"test": "Tmax in rhesus monkey at 0.5 mg/kg, iv and 2 mg/kg, po", "assay_type": "ADME, organism-based, Macaca mulatta", "conditions": "in vivo"}, "[26]": {"test": "Tmax in C57 mouse at 2 mg/kg, iv and 10 mg/kg, po", "assay_type": "ADME, organism-based", "conditions": "in vivo"}, "[27]": {"test": "Clearance in Beagle dog at 0.5 mg/kg, iv and 2 mg/kg, po", "assay_type": "ADME, organism-based, Canis lupus familiaris", "conditions": "in vivo"}, "[28]": {"test": "Induction of cytochrome P450 activity in human liver microsomes", "assay_type": "ADME", "procedure,_shortened": "as §2"}, "Mus musculus [29]": {"organism": "Mus musculus", "test": "Antiobesity activity in diet-induced obesity mouse model", "assay_type": "functional, organism-based"}, "[30]": {"test": "Bioavailability in rhesus monkey at 0.5 mg/kg, iv and 2 mg/kg, po", "assay_type": "ADME, organism-based, Macaca mulatta", "conditions": "in vivo"}, "[31]": {"test": "Solubility of the compound in water", "assay_type": "physicochemical"}, "[32]": {"test": "Clearance in Sprague-Dawley rat at 1 mg/kg, iv and 4 mg/kg, po", "assay_type": "ADME, organism-based", "conditions": "in vivo"}, "Mus musculus [33]": {"tested_on": "Mus musculus", "test": "Inhibition of 11beta-HSD1 in ICR mouse assessed as inhibition of conversion of [3H]-cortisone to [3H]-cortisol at 10 mg/kg, po administered 1 hr before [3H]-cortisone challenge", "assay_type": "functional", "procedure,_shortened": "as §1"}},
  "note": "Activity calls are given as the source filed them. No cut-off for these calls is given here.",
  "data": [
    {"smiles": "Cn1c(-c2ccccc2C(F)(F)F)nnc1C12CCC(COc3ccc(Cl)cc3)(CC1)CC2", "values": [
      {"measurement": "inhibition in vivo at 10 mg/kg", "setting": "Mus musculus [1]", "value": 98, "unit": "%"},
      {"measurement": "IC50", "setting": "[2]", "value": 1.5, "unit": "nM"},
      {"measurement": "IC50", "setting": "[3]", "value": 1.1, "unit": "nM"},
      {"measurement": "inhibition in vivo at 10 mg/kg", "setting": "Mus musculus [4]", "value": 77, "unit": "%"},
      {"measurement": "Activity", "setting": "[5]", "value": "Active"}
    ]},
    {"smiles": "CCS(=O)(=O)CCC12CCC(c3nnc(-c4ccccc4C(F)(F)F)n3C)(CC1)CC2", "values": [
      {"measurement": "bioavailability", "setting": "[6]", "value": 87, "unit": "%"},
      {"measurement": "clearance", "setting": "[7]", "value": 4, "unit": "mL/min/kg"},
      {"measurement": "logD", "setting": "[8]", "value": 2.2},
      {"measurement": "Tmax", "setting": "[9]", "value": 2, "unit": "h"},
      {"measurement": "inhibition in vivo at 10 mg/kg", "setting": "Mus musculus [1]", "value": 89, "unit": "%"},
      {"measurement": "Tmax", "setting": "[10]", "value": 2, "unit": "h"},
      {"measurement": "half-life", "setting": "[11]", "value": 6.5, "unit": "h"},
      {"measurement": "half-life", "setting": "[12]", "value": 4.9, "unit": "h"},
      {"measurement": "half-life", "setting": "[13]", "value": 12.2, "unit": "h"},
      {"measurement": "bioavailability", "setting": "[14]", "value": 24, "unit": "%"},
      {"measurement": "Vd", "setting": "[15]", "value": 1.6, "unit": "L/kg"},
      {"measurement": "Activity", "setting": "Mus musculus [16]", "value": "Active"},
      {"measurement": "half-life", "setting": "[17]", "value": 4.8, "unit": "h"},
      {"measurement": "Vd", "setting": "[18]", "value": 1.7, "unit": "L/kg"},
      {"measurement": "bioavailability", "setting": "[19]", "value": 59, "unit": "%"},
      {"measurement": "inhibition in vivo at 10 mg/kg", "setting": "Mus musculus [4]", "value": 76, "unit": "%"},
      {"measurement": "Vd", "setting": "[20]", "value": 1.1, "unit": "L/kg"},
      {"measurement": "Activity", "setting": "Mus musculus [21]", "value": "Active"},
      {"measurement": "clearance", "setting": "[22]", "value": 2.1, "unit": "mL/min/kg"},
      {"measurement": "Vd", "setting": "[23]", "value": 0.72, "unit": "L/kg"},
      {"measurement": "Activity", "setting": "[24]", "value": "< 10", "unit": "%"},
      {"measurement": "Tmax", "setting": "[25]", "value": 2, "unit": "h"},
      {"measurement": "Tmax", "setting": "[26]", "value": 5, "unit": "h"},
      {"measurement": "clearance", "setting": "[27]", "value": 1.9, "unit": "mL/min/kg"},
      {"measurement": "Activity", "setting": "[28]", "value": "Not Active"},
      {"measurement": "Activity", "setting": "Mus musculus [29]", "value": "Active"},
      {"measurement": "bioavailability", "setting": "[30]", "value": 89, "unit": "%"},
      {"measurement": "solubility", "setting": "[31]", "value": "> 1000", "unit": "µg/mL"},
      {"measurement": "clearance", "setting": "[32]", "value": 2.9, "unit": "mL/min/kg"}
    ]},
    {"smiles": "CCCCCC12CCC(c3nnc4n3CCCCCC4)(CC1)CC2", "values": [
      {"measurement": "inhibition in vivo at 10 mg/kg", "setting": "Mus musculus [33]", "value": 71, "unit": "%"},
      {"measurement": "inhibition in vivo at 10 mg/kg", "setting": "Mus musculus [1]", "value": 51, "unit": "%"},
      {"measurement": "bioavailability", "setting": "[14]", "value": 6, "unit": "%"},
      {"measurement": "IC50", "setting": "[3]", "value": 4, "unit": "nM"}
    ]}
  ]
}
